Source: ChEMBL document CHEMBL6083194, “Discovery and evaluation of 3-(2-isocyanobenzyl)-1H-indole derivatives as potential quorum sensing inhibitors for the control of Pseudomonas aeruginosa infections in vitro” (RSC Med Chem, 2024)
≈ marks a conversion by molar mass, not a printed value. Calls of active or inactive are those of the source. The rule behind the calls is not given here.

Experiments:
Pseudomonas aeruginosa [1] = test: Downregulation of sodB gene expression in Pseudomonas aeruginosa PAO1 assessed as fold decrease at 25 ug/ml by RT-qPCR analysis; type: functional; conditions: dose 25.0 µg/ml
Pseudomonas aeruginosa [2] = test: Downregulation of sucD gene expression in Pseudomonas aeruginosa PAO1 assessed as fold decrease at 25 ug/ml by RT-qPCR analysis; type: functional; conditions: dose 25 µg/ml
Pseudomonas aeruginosa [3] = test: Downregulation of sdhB gene expression in Pseudomonas aeruginosa PAO1 assessed as fold decrease at 25 ug/ml by RT-qPCR analysis; type: functional; conditions: dose 25 µg/ml
Pseudomonas aeruginosa [4] = test: Downregulation of pqsR gene expression in Pseudomonas aeruginosa PAO1 assessed as fold decrease at 25 ug/ml by RT-qPCR analysis; type: functional; conditions: dose 25 µg/ml
Pseudomonas aeruginosa [5] = test: Downregulation of rhlI gene expression in Pseudomonas aeruginosa PAO1 assessed as fold decrease at 25 ug/ml by RT-qPCR analysis; type: functional; conditions: dose 25 µg/ml
Pseudomonas aeruginosa [6] = test: Downregulation of lasI gene expression in Pseudomonas aeruginosa PAO1 assessed as fold decrease at 25 ug/ml by RT-qPCR analysis; type: functional; conditions: dose 25 µg/ml
[7] = Inhibition of quorum sensing system in Pseudomonas aeruginosa PAO1
How it was run: (§1)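 Plate screen. CV026 grown overnight in LB with 50 μg ml−1 kanamycin; 15 μl seeded into 15 ml LB agar (1.0% agarose) containing 20 μM C4-HSL. PAO1 plates run in parallel. Test colonies inoculated by toothpick, incubated overnight at 37 °C. Ring of colourless viable cells around the colony scored as inhibition.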

[8] = Inhibition of quorum sensing system in Chromobacterium violaceum CV026; how it was run: as §1
Pseudomonas aeruginosa [9] = test: Inhibition of biofilm formation in Pseudomonas aeruginosa PAO1 incubated for 24 hrs crystal violet staining based SEM assay; type: functional, organism-based
Pseudomonas aeruginosa [10] = test: Inhibition of pyocyanin production in Pseudomonas aeruginosa PAO1 at 1/2 time MIC incubated for 18 hrs; type: functional
How it was run: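 Overnight PAO1 in LB diluted to OD600 = 0.05, subcultured 5–7 h to mid-log, rediluted to OD600 = 0.05. 5 mL with compound grown 18 h at 37 °C, 200 rpm. Supernatant extracted with 3 mL chloroform, back-extracted into 0.2 M HCl, absorbance at 520 nm.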

Pseudomonas aeruginosa [11] = test: Inhibition of rhamnolipid production in Pseudomonas aeruginosa PAO1 at 1/2 to 1/4 times MIC by orcinol method; type: functional, organism-based
How it was run: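 Overnight PAO1 diluted 1:100 into LB with compound, 37 °C, 180 rpm; DMSO control. Supernatant (100 μL) mixed with 900 μL 0.19% orcinol in 53% H2SO4, heated 30 min at 80 °C, cooled, read at 421 nm.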

Pseudomonas aeruginosa [12] = test: Antibacterial activity against Pseudomonas aeruginosa PAO1 by serial dilution method; type: functional
How it was run: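 PAO1 in LB, 37 °C. MIC by CLSI 2-fold serial dilution in Mueller–Hinton broth, inoculum 1–5 × 10^5 CFU mL−1, DMSO stocks. Growth curves: overnight culture diluted to OD600 = 0.05, subcultured to mid-log, rediluted to OD600 = 0.05, 3 mL with compound; OD620 read at 1, 3, 5, 7, 9, 11 and 24 h at 37 °C; DMSO negative control.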

[13] = Inhibition of quorum sensing system in Pseudomonas aeruginosa PAO1 assessed as reduction in C4-HSL level at 6.25 to 25 ug/ml incubated for 24 hrs by LC-MS/MS method; conditions: dose 6.25-25 µg/ml
[14] = Inhibition of quorum sensing system in Pseudomonas aeruginosa PAO1 assessed as reduction in 3-oxo-C12-HSL level at 6.25 to 25 ug/ml incubated for 24 hrs by LC-MS/MS method; conditions: dose 6.25-25 µg/ml
[15] = Inhibition of quorum sensing system in Pseudomonas aeruginosa PAO1 assessed as reduction in C4-HSL level at 50 ug/ml incubated for 24 hrs by LC-MS/MS method; conditions: dose 50.0 µg/ml
[16] = Inhibition of quorum sensing system in Pseudomonas aeruginosa PAO1 assessed as reduction in C4-HSL level at 25 ug/ml incubated for 24 hrs by LC-MS/MS method; conditions: dose 25.0 µg/ml
[17] = Inhibition of quorum sensing system in Pseudomonas aeruginosa PAO1 assessed as reduction in C4-HSL level at 12.5 ug/ml incubated for 24 hrs by LC-MS/MS method; conditions: dose 12.5 µg/ml
Pseudomonas aeruginosa [18] = test: Anti-virulence effect in Pseudomonas aeruginosa PAO1 assessed as decrease in protease level at 25 ug/ml; type: functional; set-up: scale not given: the % may be the effect or the level left; conditions: dose 25 µg/ml
How it was run: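 Overnight PAO1 culture diluted 1:100 into LB with compound (6.25–25 μg mL−1), grown at 37 °C and 180 rpm; DMSO and RSV (25 μg mL−1) as controls. Culture supernatant mixed with 2% azocasein in 1 M Tris–HCl pH 8.0 for 15 min at 37 °C. Reaction stopped with 10% TCA, centrifuged, NaOH added, read at OD440.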

Pseudomonas aeruginosa [19] = test: Anti-virulence effect in Pseudomonas aeruginosa PAO1 assessed as inhibition of pyocyanin production at 25 ug/ml; type: functional; set-up: scale not given: the % may be the effect or the level left; conditions: dose 25 µg/ml
How it was run: (§2)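 Overnight PAO1 culture in LB at 37 °C, diluted to OD600 0.05 and subcultured 5–7 h to mid-log phase, then re-diluted to OD600 0.05. Grown 18 h at 37 °C and 200 rpm with compound (6.25, 12.5, 25 μg mL−1) or DMSO. Supernatant extracted into chloroform, back-extracted into 0.2 M HCl, read at 520 nm.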

Pseudomonas aeruginosa [20] = test: Anti-virulence effect in Pseudomonas aeruginosa PAO1 assessed as inhibition of pyocyanin production at 12.5 ug/ml; type: functional; set-up: scale not given: the % may be the effect or the level left; conditions: dose 12.5 µg/ml; how it was run: as §2
Pseudomonas aeruginosa [21] = test: Anti-virulence effect in Pseudomonas aeruginosa PAO1 assessed as inhibition of pyocyanin production at 6.25 ug/ml; type: functional; set-up: scale not given: the % may be the effect or the level left; conditions: dose 6.25 µg/ml; how it was run: as §2
Pseudomonas aeruginosa [22] = test: Anti-virulence effect in Pseudomonas aeruginosa PAO1 assessed as inhibition of rhamnolipid production at 25 ug/ml; type: functional; set-up: scale not given: the % may be the effect or the level left; conditions: dose 25 µg/ml
How it was run: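 PAO1 culture supernatant from growth with compound (6.25–25 μg mL−1) at 37 °C and 180 rpm, or with DMSO or RSV (25 μg mL−1) as controls. Orcinol assay: 100 μL sample plus 0.19% orcinol in 53% H2SO4, heated 30 min at 80 °C, cooled, read at 421 nm. At least three experiments in triplicate.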

Pseudomonas aeruginosa [23] = test: Anti-virulence effect in Pseudomonas aeruginosa PAO1 assessed as inhibition of EPS production at 25 ug/ml; type: functional; set-up: scale not given: the % may be the effect or the level left; conditions: dose 25 µg/ml
How it was run: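 PAO1 grown with compound (6.25–25 μg mL−1) in 24-well plates for 24 h at 37 °C and 180 rpm; DMSO and RSV (25 μg mL−1) as controls. Biofilms washed with water, then treated with 0.9% NaCl, 5% phenol and 0.2% hydrazine sulfate. Held 1 h in the dark, read at OD490. Three independent experiments.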

Pseudomonas aeruginosa [24] = test: Downregulation of PA5439 gene expression in Pseudomonas aeruginosa PAO1 assessed as fold decrease at 25 ug/ml by RT-qPCR analysis; type: functional; conditions: dose 25 µg/ml
HEK-293T = test: Cytotoxicity against human HEK293T cells by CCK8 assay; type: functional, cell-based
How it was run: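 HEK293T cell viability by CCK-8; IC50 determined.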

Erythrocyte = test: Cytotoxicity against mouse RBC at 100 to 1024 ug/ml; type: toxicity, cell-based; conditions: dose 100-1024 µg/ml
[25] = Cytotoxicity against MEF at 100 to 1024 ug/ml; type: toxicity, cell-based; conditions: mouse, dose 100-1024 µg/ml

Compound: Cc1cccc(C#N)c1Cc1c[nH]c2ccccc12
- fold change (FC) (Pseudomonas aeruginosa [1]): 1.82
- fold change (FC) (Pseudomonas aeruginosa [2]): 5.65
- fold change (FC) (Pseudomonas aeruginosa [3]): 2.87
- fold change (FC) (Pseudomonas aeruginosa [4]): 7.41
- fold change (FC) (Pseudomonas aeruginosa [5]): 7.3
- fold change (FC) (Pseudomonas aeruginosa [6]): 5
- inhibition [7]: Active; Strong Inhibition Observed
- inhibition [8]: Active; Showed Higher Activity
- inhibition (Pseudomonas aeruginosa [9]): Dose-dependent-effect
- inhibition (INH) (Pseudomonas aeruginosa [10]): 64%
- inhibition (Pseudomonas aeruginosa [11]): Active
- MIC (Pseudomonas aeruginosa [12]): 96 µg/mL (≈ 390 µM)
- inhibition [13]: Active
- inhibition [14]: Active
- inhibition [15]: 19%
- inhibition [16]: 51%
- inhibition [17]: 61%
- Activity (Pseudomonas aeruginosa [18]): 51%
- Activity (Pseudomonas aeruginosa [19]): 73%
- Activity (Pseudomonas aeruginosa [20]): 57%
- Activity (Pseudomonas aeruginosa [21]): 41%
- Activity (Pseudomonas aeruginosa [22]): 23%
- Activity (Pseudomonas aeruginosa [23]): 37%
- fold change (FC) (Pseudomonas aeruginosa [24]): 10.87
- IC50 (HEK-293T): 59 µM
- Activity (Erythrocyte): Toxic
- Activity [25]: Toxic
